Screening results (PubChem BioAssay)
PostGolgi ctrl: growth of the yeast control strain, post-Golgi counter-screen; efflux-deficient yeast background strain, growth absorbance A615, 16 h; AID 738; inhibition, % at 10 µM; 98,000 compounds, 5% hits
Ecoli tolC: E. coli tolC mutant growth inhibition. E. coli BW25113 tolC mutant growth, OD615. growth inhibition, % at 10 µM (by protocol). 65,000 compounds, 2.2% hits. AID 573;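 active = growth inhibition at or above a cutoff equal to the mean over every tested compound plus 3 SD, cut at about 60% in these data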;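 also: growth measured after 20 h incubation at 37 °C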
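Test system: E. coli BW25113 ΔtolC::kan bacteria | Medium: Kanamycin-containing LB broth (50 µg/mL) | Dosing: One dose of 10 µM final | Times: 20 h incubation with compound, 37 °C | Detection: Optical density read at 615 nm | Read-out basis: Percent growth inhibition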
PostGolgi yeast: growth inhibition of a yeast mutant, post-Golgi transport screen; post-Golgi transport phenotypic cell assay; inhibition, % at 10 µM; 98,000 compounds, 0.9% hits;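 also: yeast cells grown in 1536-well plates; yeast grown about 18 h at 30C before absorbance read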
E coli WT exp: growth inhibitors of E. coli BW25113 wild type. OD600 absorbance. 98,000 compounds, 0.15% hits. AID 710. growth inhibition, % at 100 µM;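 active = growth inhibition above about 50% at one test dose, limit read from the data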;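 also: growth measured after 20 h incubation at 37 °C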
EphB4 ephrin blk: EphB4-ephrin-B2 interaction antagonism; P54760; EphB4 LBD / TNYL-RAW-Alexa532 peptide, fluorescence polarization; inhibition, % at 7 µM; 97,000 compounds, 0.15% hits; AID 720;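 active = inhibition above the screen-wide mean inhibition plus 3 SD, cut at about 15% in these data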;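 also: 0% = DMSO wells and 100% = excess unlabeled TNYL-RAW peptide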
* = called active by the depositor; · = not tested or not shown; [ ] = remark or other dose. This is a sample that favours compounds with a hit; in the whole collection about 6% have one here. Rule as the data show it, unless noted: active = inhibition above about 30%; inactive = the rest.

SMILES	PostGolgi ctrl	Ecoli tolC	PostGolgi yeast	E coli WT exp	EphB4 ephrin blk
Cc1ccc(Cn2nnnc2CN2CCC(c3nc4ccc(Cl)cc4[nH]3)CC2)cc1	74.2*	·	4.6	-7.0	-8.3
O=C1OC(OC2CCCCC2)(c2ccccc2)c2ccccc21 (centres undefined)	38.8*	·	6.1	-5.0	-4.1
CO/N=C/c1ccc(Sc2ccccc2N)c([N+](=O)[O-])c1	31.6*	·	9.6	-12.0	-3.4
Cc1cc(C)nc(Nc2nc(C)c3cc4c(cc3n2)OCO4)n1	36.0*	-8.0	-2.2	6.0	-4.5
CCCC(=O)N1CCN(S(=O)(=O)c2cc(Cl)ccc2OC)CC1	31.8*	-4.0	2.9	3.0	2.9
CCc1nc2oc3ccccc3c(=O)c2c(=O)n1CCOC	19.0	-29.3	0.5	-8.0	-8.2
Cn1c(=O)c2c(nc(N3CCc4ccccc4C3)n2Cc2ccccc2F)n(C)c1=O	47.2*	33.9	8.8	-1.0	-3.1
CC(C)c1nnc(NC(=O)c2sc3ccccc3c2Cl)s1	34.2*	·	11.6	10.0	-7.7
COc1ccc(C2=NOC(C(=O)Nc3cc(C)on3)C2)cc1 (centres undefined)	35.2*	·	3.7	2.0	-2.4
O=C(c1cc([N+](=O)[O-])ccc1N1CCCCC1)N1CCCCC1	-2.4	·	0.3	4.0	-1.3
O=C(Cn1cnc2ccccc2c1=O)Nc1nnc(SCc2ccccc2)s1	1.4	·	-5.7	-11.0	3.1
Cn1nnnc1SCC(=O)Nc1cc(C(=O)O)cc(C(=O)O)c1	-0.2	·	20.0	-1.0	-2.7
COC1CCCCC1Nc1cc(C)cc(C)c1 (centres undefined)	-1.2	·	9.5	7.0	-6.8
COc1ccc(OC)c(Nc2cc(-c3ccccc3)nc(N)n2)c1	5.8	15.3	-6.5	2.0	-2.7
O=c1c(Cl)c(N/N=C/c2ccc(Br)cc2)cnn1-c1ccccc1	3.4	·	11.3	3.0	8.4
C=C(C)COc1ccc(-c2[nH]ncc2Oc2ccccc2OCC)c(O)c1	19.3	100.0*	49.0*	9.0	4.0
O=C(N/N=C/c1c[nH]c2ccc(Br)cc12)c1ccn(Cc2ccc(Cl)cc2)n1	56.5*	·	3.3	-8.0	-4.2
Cc1ccc(NC(=O)N(Cc2ccc3c(c2)OCO3)Cc2cc3cc4c(cc3[nH]c2=O)OCCO4)cc1	55.9*	12.7	24.2	-8.0	-0.8
NC(=O)c1sc2nc(N3CCCCC3)c3c(c2c1N)CCCC3	43.8*	17.1	-3.7	1.0	·
CC1(c2cnc(Nc3ccccc3)s2)CCC(=O)O1 (centres undefined)	38.6*	2.7	-4.7	-3.0	0.6
Cn1c(-c2c(N)n(CCc3ccccc3)c3nc4ccccc4nc23)nc2ccccc21	78.2*	·	88.2*	-21.0	-3.5
Cc1ccc(S(=O)(=O)NCCNc2ccc([N+](=O)[O-])cc2C(F)(F)F)cc1	39.6*	·	-1.3	1.0	0.8
N#Cc1c(N2CCN(C(=O)c3ccccc3)CC2)nc(-c2ccccc2)c2c1CCCC2	28.5	·	57.0*	-18.0	-4.9
O=C(CCN1C(=O)c2ccccc2C1=O)N1CCN(C2c3ccccc3-c3ccccc32)CC1	52.7*	·	-1.2	2.0	3.6
Cc1ccc(-c2noc(C3CCCN(C(=O)c4ccc(F)cc4F)C3)n2)cc1 (centres undefined)	10.6	39.0	-2.0	-2.0	-4.8
SMILES	PostGolgi ctrl	Ecoli tolC	PostGolgi yeast	E coli WT exp	EphB4 ephrin blk
O=c1c2ccccc2nc(SCc2ccccc2)n1Cc1ccco1	18.1	35.4	18.8	-9.0	7.8
O=C(Nc1cc2c(oc1=O)CCCC2=O)c1ccc(Cl)cc1	-2.7	·	2.6	3.0	4.1
O=C(COC(=O)Cc1ccc2c(c1)OCCO2)Nc1ccc(S(=O)(=O)N2CCCC2)cc1	3.7	·	2.0	1.0	-4.7
O=C(Nc1ccc(CN2CCOCC2)cc1)c1ccc(-c2cc(Cl)ccc2Cl)o1	64.6*	·	73.3*	-6.0	-2.4
COc1ccc(C2NC(=O)c3sc4nc(C)c(C(C)=O)c(-c5ccc(Cl)cc5)c4c3N2)cc1 (centres undefined)	-0.3	·	-0.5	-12.0	3.3
CCN(CC)C(=O)/C(=C\c1ccc(Br)cc1)NC(=O)c1ccccc1OC	27.5	·	-2.2	6.0	6.6
Cc1ccc(C)c(N2CCN(S(=O)(=O)c3ccc4c(c3)OCCO4)CC2)c1	21.7	34.0	-3.6	-14.0	1.4
O=c1[nH]c(NCCO)nc2c1C1(CCCC1)Cc1ccccc1-2	14.6	·	-1.2	20.0	-5.4
CCOc1ccc2nc(NC(=O)C(NS(=O)(=O)c3cccc4nsnc34)C(C)C)sc2c1 (centres undefined)	14.1	·	2.0	-8.0	-6.8
CCCn1c(SCC(=O)N2CCN(c3ccccc3)CC2)nc2ccccc2c1=O	51.1*	14.0	0.5	-17.0	-2.2
COc1ccccc1NC(=O)COc1ccc(CO)cc1Cl	20.5	17.6	-14.2	-9.0	-2.9
CC(C)(C)C(=O)CN1CCN(C2c3ccccc3-c3ccccc32)CC1	5.0	·	-2.5	-3.0	-2.3
